According to ChEMBL document CHEMBL1147501, “Synthesis and nicotinic acetylcholine receptor binding affinities of 2- and 3-isoxazolyl-8-azabicyclo[3.2.1]octanes” (Bioorg Med Chem Lett, 2004):

Target: Neuronal acetylcholine receptor (Rattus norvegicus) (UniProt P04757+P09483+P12389+P12390+P12392+P43144+Q9JLB5+P12391+P43143+P20420+Q05941)
Experiment: Percent Inhibition of [3H]cytisine binding at neuronal nicotinic acetylcholine receptor in rat brain at 100 uM
Type: tissue-based

SMILES | inhibition
Cc1cc(C2CC3CCC(C2)N3C)on1 (configuration not stated) | 40%

Target: not listed separately
Experiment: Inhibition of [3H]-cytisine binding to neuronal nicotinic acetylcholine receptor of rat brain
How it was run: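 Test compounds run as oxalate salts. Ki values are reported as mean ± SEM of three independent experiments, each performed in triplicate.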

SMILES | Ki
Cc1cc(C2=CC3CCC(C2)N3C)on1 (configuration not stated) | 720 nM
Cc1cc(C2CC3CCC(C2)N3C)on1 (configuration not stated) | 194 nM
Cc1cc(C2CCC3CC[C@@H]2N3)on1 (some centres not stated) | 3 nM
Cc1cc(C2CC3CCC(C2)N3)on1 (stereo in doubt; 15a) | 18000 nM
Cc1cc(C2CC3CCC(C2)N3)on1 (stereo in doubt; 15b) | 148 nM
Clc1ccc(C2CC3CC[C@@H]2N3)cn1 (some centres not stated) | 0.79 nM
Clc1ccc([C@H]2CCC3CCC2N3)cn1 (some centres not stated) | 1.04 nM
Cc1cc(C2=CC3CCC(C2)N3)on1 (configuration not stated) | 320 nM
CN1CCC[C@H]1c1ccccc1 | 8 nM
Cc1cc(C2CC[C@H]3CCC2N3C)on1 (some centres not stated) | 1470 nM
Cc1cc([C@@H]2CCC3CCC2N3)on1 (some centres not stated) | 26000 nM
